Results as given in ChEMBL document CHEMBL3585255, “The Cephalostatins. 24. Isolation, Structure, and Cancer Cell Growth Inhibition of Cephalostatin 20” (2015).

Experiments:
Format in all cases: functional
SF-268 = assay: Cytotoxicity against human SF268 cells after 48 hrs by sulforhodamine B assay; conditions: SF-268, 48 h
Method in brief: (§1)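 Cells in RPMI1640 with 5% fetal bovine serum were plated in 96-well plates and incubated 24 h before serial dilutions of compound were added. After 48 h exposure, cells were fixed with trichloroacetic acid and stained with sulforhodamine B, and optical density was read on a plate reader. GI50, the concentration giving 50% reduction in net protein increase, was calculated from the OD data.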

NCI-H460 = assay: Cytotoxicity against human NCI-H460 cells after 48 hrs by sulforhodamine B assay; conditions: NCI-H460, 48 h; method in brief: as §1
[1] = Cytotoxicity against human BxPC3 cells after 48 hrs by sulforhodamine B assay; conditions: BXPC-3, 48 h; method in brief: as §1
DU-145 = assay: Cytotoxicity against human DU145 cells after 48 hrs by sulforhodamine B assay; conditions: DU-145, 48 h; method in brief: as §1
MCF7 = assay: Cytotoxicity against human MCF7 cells after 48 hrs by sulforhodamine B assay; conditions: MCF7, 48 h; method in brief: as §1
[2] = Cytotoxicity against human KM20L2 cells after 48 hrs by sulforhodamine B assay; conditions: KM-20L2, 48 h; method in brief: as §1

| Structure (SMILES) | GI50 (SF-268) | GI50 (NCI-H460) | GI50 [1] | GI50 (DU-145) | GI50 (MCF7) | GI50 [2] |
| --- | --- | --- | --- | --- | --- | --- |
| C[C@H]1[C@H]2C[C@@H](O)c3c4c(cc(c32)OC12OC(C)(C)C[C@H]2O)[C@@]1(C)Cc2nc3c(nc2C[C@@H]1CC4)C[C@@]1(C)[C@@H](CC[C@H]2C4=C[C@@H]5O[C@@]6(C[C@]5(O)[C@@]4(C)[C@H](O)C[C@@H]21)O[C@](C)(CO)C[C@H]6O)C3 (stereo partly drawn) [CEPHALOSTATIN 6] | 610 nM | 320 nM | 380 nM | > 1100 nM | 550 nM | 390 nM |
| C[C@@H]1[C@H]2CC=C3[C@H]4CC[C@H]5Cc6nc7c(nc6C[C@]5(C)[C@@]4(O)CC(=O)[C@@]32CO[C@]12OC(C)(C)C[C@H]2O)C[C@@H]1CC[C@H]2C3=C[C@@H]4O[C@]5(O[C@](C)(CO)C[C@H]5O)[C@@H](C)[C@]4(O)[C@@]3(C)[C@H](O)C[C@@H]2[C@@]1(C)C7 [CEPHALOSTATIN 17] | 2.7 nM | 0.46 nM | 0.36 nM | 3.3 nM | 0.43 nM | 0.58 nM |
| C[C@@H]1[C@]2(O[C@H]3C=C4[C@@H]5CC[C@H]6Cc7nc8c(nc7C[C@]6(C)[C@H]5C[C@@H](O)[C@]4(C)[C@]31O)C[C@@H]1CC[C@H]3C4=CC[C@@H]5[C@H](C)[C@@]6(OC[C@]45C(=O)C[C@]3(O)[C@@]1(C)C8)OC(C)(C)C[C@H]6O)O[C@](C)(CO)C[C@H]2O [CEPHALOSTATIN 2] | 0.12 nM | 0.0056 nM | 0.022 nM | 0.11 nM | 0.022 nM | 0.006 nM |
| C[C@@H]1[C@H]2C[C@@H]3O[C@@]34[C@]3(O)CC[C@H]5Cc6nc7c(nc6C[C@]5(C)C3=CC(=O)[C@]24CO[C@]12OC(C)(C)C[C@H]2O)C[C@@H]1CC[C@H]2C3=C[C@@H]4O[C@]5(O[C@](C)(CO)C[C@H]5O)[C@@H](C)[C@]4(O)[C@@]3(C)[C@H](O)C[C@@H]2[C@@]1(C)C7 [CEPHALOSTATIN 14] | 80 nM | 32 nM | 35 nM | 130 nM | 28 nM | 35 nM |
| C[C@@H]1[C@]2(O[C@H]3C=C4[C@@H]5CC[C@H]6Cc7nc8c(nc7C[C@]6(C)[C@H]5C[C@@H](O)[C@]4(C)[C@]31O)C[C@@H]1CC[C@H]3C4=C[C@@H]5O[C@]6(O[C@](C)(CO)C[C@H]6O)[C@@H](C)[C@]5(O)[C@@]4(C)[C@H](O)C[C@@H]3[C@@]1(C)C8)O[C@](C)(CO)C[C@H]2O [CEPHALOSTATIN 12] | 150 nM | 37 nM | 31 nM | 440 nM | 33 nM | 38 nM |
| C[C@H]1[C@@H](O)C2(Oc3cc4c(c5c3[C@H](C[C@H]5O)[C@@H]2C)CC[C@H]2Cc3nc5c(nc3C[C@]42C)C[C@@H]2CC[C@H]3C4=C[C@@H]6O[C@@]7(C[C@]6(O)[C@@]4(C)[C@H](O)C[C@@H]3[C@@]2(C)C5)O[C@](C)(CO)C[C@H]7O)OC1(C)C (stereo partly drawn) [CEPHALOSTATIN 5] | 440 nM | 150 nM | 330 nM | 120 nM | 340 nM | 100 nM |
| C[C@@H]1[C@]2(O[C@H]3C=C4[C@@H]5CC[C@H]6Cc7nc8c(nc7C[C@]6(C)[C@H]5C[C@@H](O)[C@]4(C)[C@]31O)C[C@@H]1CC[C@H]3C4=C[C@@H]5O[C@]6(CC[C@](C)(O)CO6)C[C@]5(O)[C@@]4(C)[C@H](O)C[C@@H]3[C@@]1(C)C8)O[C@](C)(CO)C[C@H]2O [CEPHALOSTATIN 7] | 110 nM | 8.2 nM | 5 nM | 470 nM | 50 nM | 48 nM |
| CO[C@H]1c2nc3c(nc2C[C@@H]2CC[C@H]4C5=CC[C@@H]6[C@@H](C)[C@]7(OC[C@]56C(=O)C[C@@H]4[C@]21C)OC(C)(C)C[C@H]7O)C[C@@]1(C)[C@@H](CC[C@H]2C4=C[C@@H]5O[C@]6(O[C@](C)(CO)C[C@H]6O)[C@@H](C)[C@]5(O)[C@@]4(C)[C@H](O)C[C@@H]21)C3 [CEPHALOSTATIN 11] | 27 nM | 5.4 nM | 4.9 nM | 23 nM | 4.1 nM | 6.3 nM |
| C[C@@H]1[C@]2(O[C@H]3C=C4[C@@H]5CC[C@H]6Cc7nc8c(nc7C[C@]6(C)[C@H]5C[C@@H](O)[C@]4(C)[C@]31O)C[C@@H]1CC[C@H]3C4=C[C@@H]5O[C@]6(O[C@](C)(CO)C[C@H]6O)[C@@H](C)[C@]5(O)[C@@]4(C)[C@H](O)C[C@@H]3[C@@]1(C)[C@H]8O)O[C@](C)(CO)C[C@H]2O [CEPHALOSTATIN 13] | 340 nM | 370 nM | 310 nM | 1100 nM | 290 nM | 470 nM |
| C[C@@H]1[C@H]2CC=C3[C@@H]4CC[C@H]5Cc6nc7c(nc6C[C@]5(C)[C@H]4CC(=O)[C@@]32COC1(O)[C@H](O)CC(C)(C)O)C[C@@H]1CC[C@H]2C3=C[C@@H]4O[C@]5(O[C@](C)(CO)C[C@H]5O)[C@@H](C)[C@]4(O)[C@@]3(C)[C@H](O)C[C@@H]2[C@@]1(C)C7 (stereo partly drawn) [CEPHALOSTATIN 9] | 150 nM | 39 nM | 14 nM | > 1100 nM | 110 nM | 58 nM |
| C[C@@H]1[C@]2(O[C@H]3C=C4[C@@H]5CC[C@H]6Cc7nc8c(nc7C[C@]6(C)[C@H]5C[C@@H](O)[C@]4(C)[C@]31O)C[C@@H]1CC[C@H]3C4=CC[C@@H]5[C@H](C)[C@@](O)([C@H](O)CC(C)(C)O)OC[C@]45C(=O)C[C@]3(O)[C@@]1(C)C8)O[C@](C)(CO)C[C@H]2O | 36 nM | 6 nM | 16 nM | 210 nM | 22 nM | 7.2 nM |
| C[C@@H]1[C@]2(O[C@H]3C=C4[C@@H]5CC[C@H]6Cc7nc8c(nc7C[C@]6(C)[C@H]5C[C@@H](O)[C@]4(C)[C@]31O)C[C@@H]1CC[C@H]3C4=CC[C@@H]5[C@H](C)[C@@]6(OC[C@]45C(=O)C[C@]3(O)[C@@]1(C)C8)OC(C)(C)[C@@H](C)[C@H]6O)O[C@](C)(CO)C[C@H]2O [CEPHALOSTATIN 3] | 0.58 nM | 0.043 nM | 0.043 nM | 0.16 nM | 0.032 nM | 0.096 nM |
| CO[C@H]1c2nc3c(nc2C[C@@H]2CC[C@H]4C5=C[C@@H]6O[C@]7(O[C@](C)(CO)C[C@H]7O)[C@@H](C)[C@]6(O)[C@@]5(C)[C@H](O)C[C@@H]4[C@]21C)C[C@@]1(C)[C@@H](CC[C@H]2C4=CC[C@@H]5[C@H](C)[C@@]6(OC[C@]45C(=O)C[C@@]21O)OC(C)(C)C[C@H]6O)C3 [CEPHALOSTATIN 10] | 3.7 nM | 0.6 nM | 1.3 nM | 8.5 nM | 1.4 nM | 0.7 nM |
